Reference: ChEMBL document CHEMBL3286396, “Discovery and Synthesis of C-Nucleosides as Potential New Anti-HCV Agents” (ACS Med Chem Lett, 2014)
pEC50, pIC50: −log10 of the molar value.

Legend:
[1] = Total clearance in cynomolgus monkey at 2 mg/kg, iv and 5 mg/kg, po by WinNonlin non-compartmental analysis; format: ADME, organism-based, Macaca fascicularis; conditions: in vivo
Hepatocyte [2] = experiment: Drug anabolism in rat hepatocytes assessed as monophosphate level at 10 uM after 24 hrs measured per million cells by mass spectrometer analysis; format: ADME, cell-based
Hepatitis C virus [3] = experiment: Antiviral activity against Hepatitis C virus genotype 4a infected in human HuH7 cells assessed as inhibition of subgenomic replicon RNA replication after 72 hrs by luciferase reporter assay; format: functional, cell-based, Hepacivirus hominis; conditions: Huh-7, 72 h
[4] = Drug anabolism in dog hepatocytes assessed as compound level at 10 uM after 24 hrs measured per million cells by mass spectrometer analysis; format: ADME, cell-based, Canis lupus familiaris, Hepatocyte
[5] = Drug anabolism in human HuH7 cells assessed as triphosphate level at 10 uM after 24 hrs measured per million cells by mass spectrometer analysis; format: ADME, cell-based; conditions: huh-7, 24 h
[6] = Drug anabolism in human HuH7 cells assessed as compound level at 10 uM after 24 hrs measured per million cells by mass spectrometer analysis; format: ADME, cell-based; conditions: huh-7, 24 h
Hepatitis C virus [7] = experiment: Antiviral activity against Hepatitis C virus genotype 6a infected in human HuH7 cells assessed as inhibition of subgenomic replicon RNA replication after 72 hrs by luciferase reporter assay; format: functional, cell-based, Hepacivirus hominis; conditions: Huh-7, 72 h
[8] = Inhibition of C-terminal His6-tagged and C-terminal 21 amino acids truncated Hepatitis C virus genotype 5a SA13 NS5B RNA-dependent RNA polymerase activity using polyU or polyC RNA as template by microbeta plate reader analysis
Rattus norvegicus = experiment: Toxicity in rat assessed as animal death up to 400 mg/kg, po administered as single dose; format: organism-based; design: dose 400 mg/kg, route oral; conditions: in vivo
[9] = Cytotoxicity in rat liver epithelial cells; format: cell-based, Epithelial cell
Hepatocyte [10] = experiment: Drug anabolism in human hepatocytes assessed as monophosphate level at 10 uM after 24 hrs measured per million cells by mass spectrometer analysis; format: ADME, cell-based
Hepatitis C virus [11] = experiment: Antiviral activity against Hepatitis C virus genotype 3a infected in human HuH7 cells assessed as inhibition of subgenomic replicon RNA replication after 72 hrs by luciferase reporter assay; format: functional, cell-based, Hepacivirus hominis; conditions: Huh-7, 72 h
[12] = Inhibition of myeloid progenitor proliferation in human bone marrow cells up to 100 uM; format: cell-based; conditions: bone marrow cell
[13] = Volume of distribution at steady state in cynomolgus monkey at 2 mg/kg, iv and 5 mg/kg, po by WinNonlin non-compartmental analysis; format: ADME, organism-based, Macaca fascicularis; conditions: in vivo, read-out: Vdss
[14] = Inhibition of erythroid progenitor proliferation in human bone marrow cells up to 100 uM; format: cell-based; conditions: bone marrow cell
[15] = Volume of distribution at steady state in Sprague-Dawley rat at 2 mg/kg, iv and 5 mg/kg, po by WinNonlin non-compartmental analysis; format: ADME, organism-based; conditions: in vivo, read-out: Vdss
In short: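 Pharmacokinetics were determined in male Sprague–Dawley rats.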

Hepatitis C virus [16] = experiment: Antiviral activity against Hepatitis C virus genotype 2a infected in human HuH7 cells assessed as inhibition of subgenomic replicon RNA replication after 72 hrs by luciferase reporter assay; format: functional, cell-based, Hepacivirus hominis; conditions: Huh-7, 72 h
[17] = Inhibition of C-terminal His6-tagged and C-terminal 21 amino acids truncated Hepatitis C virus genotype 1a H77 NS5B RNA-dependent RNA polymerase activity using polyU or polyC RNA as template by microbeta plate reader analysis; design: species or system Hepatitis C virus (isolate H77)
Hepatocyte [18] = experiment: Drug anabolism in rat hepatocytes assessed as diphosphate level at 10 uM after 24 hrs measured per million cells by mass spectrometer analysis; format: ADME, cell-based
[19] = Inhibition of N-terminal His6-tagged Hepatitis C virus genotype 1b isolate Con1 NS5B RNA-dependent RNA polymerase activity by plate reader analysis
Hepatitis C virus [20] = experiment: Antiviral activity against Hepatitis C virus genotype 1b infected in human HuH7 cells assessed as inhibition of subgenomic replicon RNA replication after 72 hrs by luciferase reporter assay; format: functional, cell-based, Hepacivirus hominis; conditions: Huh-7, 72 h
[21] = Drug anabolism in human HuH7 cells assessed as diphosphate level at 10 uM after 24 hrs measured per million cells by mass spectrometer analysis; format: ADME, cell-based; conditions: huh-7, 24 h
[22] = Cmax in Beagle dog at 5 mg/kg, po by WinNonlin non-compartmental analysis; format: ADME, organism-based, Canis lupus familiaris; design: dose 5 mg/kg, route oral; conditions: in vivo
Hepatocyte [23] = experiment: Drug anabolism in rat hepatocytes assessed as compound level at 10 uM after 24 hrs measured per million cells by mass spectrometer analysis; format: ADME, cell-based
[24] = Drug anabolism in dog hepatocytes assessed as diphosphate level at 10 uM after 24 hrs measured per million cells by mass spectrometer analysis; format: ADME, cell-based, Canis lupus familiaris, Hepatocyte
Hepatitis C virus [25] = experiment: Antiviral activity against Hepatitis C virus genotype 2b infected in human HuH7 cells assessed as inhibition of subgenomic replicon RNA replication after 72 hrs by luciferase reporter assay; format: functional, cell-based, Hepacivirus hominis; conditions: Huh-7, 72 h
[26] = Mitochondrial toxicity in human HepG2 cells assessed as increase in lactate production up to 10 uM measured for 14 days; format: cell-based, Mitochondria; conditions: hepg2, 336 h
[27] = Volume of distribution at steady state in Beagle dog at 2 mg/kg, iv and 5 mg/kg, po by WinNonlin non-compartmental analysis; format: ADME, organism-based, Canis lupus familiaris; conditions: in vivo, read-out: Vdss
Hepatitis C virus [28] = experiment: Antiviral activity against Hepatitis C virus genotype 1a infected in human HuH7 cells assessed as inhibition of subgenomic replicon RNA replication after 72 hrs by luciferase reporter assay; format: functional, cell-based, Hepacivirus hominis; conditions: subtype 1a, Huh-7, 72 h
[29] = Total clearance in Sprague-Dawley rat at 2 mg/kg, iv and 5 mg/kg, po by WinNonlin non-compartmental analysis; format: ADME, organism-based; conditions: in vivo
In short: (§1)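 PK study animals were male Sprague–Dawley rats.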

[30] = Cytotoxicity in rat kidney fibroblasts; design: species or system Fibroblast
[31] = Cmax in Sprague-Dawley rat at 5 mg/kg, po by WinNonlin non-compartmental analysis; format: ADME, organism-based; design: dose 5 mg/kg, route oral; conditions: in vivo; in short: as §1
[32] = Inhibition of C-terminal His6-tagged and C-terminal 21 amino acids truncated Hepatitis C virus genotype 3a VRL-69 NS5B RNA-dependent RNA polymerase activity using polyU or polyC RNA as template by microbeta plate reader analysis; design: species or system Hepatitis C virus subtype 3a
Hepatocyte [33] = experiment: Drug anabolism in human hepatocytes assessed as compound level at 10 uM after 24 hrs measured per million cells by mass spectrometer analysis; format: ADME, cell-based
[34] = Cytotoxicity against human HuH7 cells by MTT assay; format: cell-based, Huh-7
In short: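 Huh-7-derived HCV replicon cell lines were used, with MTT as the vital dye read-out.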

[35] = Drug anabolism in dog hepatocytes assessed as triphosphate level at 10 uM after 24 hrs measured per million cells by mass spectrometer analysis; format: ADME, cell-based, Canis lupus familiaris, Hepatocyte
[36] = Drug anabolism in human HuH7 cells assessed as monophosphate level at 10 uM after 24 hrs measured per million cells by mass spectrometer analysis; format: ADME, cell-based; conditions: huh-7, 24 h
[37] = Inhibition of C-terminal His6-tagged and C-terminal 21 amino acids truncated Hepatitis C virus genotype 2a JFH-1 NS5B RNA-dependent RNA polymerase activity using polyU or polyC RNA as template by microbeta plate reader analysis; design: species or system Hepatitis C virus JFH-1
[38] = Inhibition of C-terminal His6-tagged and C-terminal 21 amino acids truncated Hepatitis C virus genotype 7a QC69 NS5B RNA-dependent RNA polymerase activity using polyU or polyC RNA as template by microbeta plate reader analysis; design: species or system Hepacivirus hominis
Hepatocyte [39] = experiment: Drug anabolism in human hepatocytes assessed as triphosphate level at 10 uM after 24 hrs measured per million cells by mass spectrometer analysis; format: ADME, cell-based
Hepatitis C virus [40] = experiment: Antiviral activity against Hepatitis C virus genotype 5a infected in human HuH7 cells assessed as inhibition of subgenomic replicon RNA replication after 72 hrs by luciferase reporter assay; format: functional, cell-based, Hepacivirus hominis; conditions: Huh-7, 72 h
Salmonella typhimurium = experiment: Genotoxicity in Salmonella typhimurium by Ames test; format: toxicity, organism-based; conditions: salmonella enterica subsp. enterica serovar typhimurium
[41] = Drug anabolism in dog hepatocytes assessed as monophosphate level at 10 uM after 24 hrs measured per million cells by mass spectrometer analysis; format: ADME, cell-based, Canis lupus familiaris, Hepatocyte
Hepatocyte [42] = experiment: Drug anabolism in human hepatocytes assessed as diphosphate level at 10 uM after 24 hrs measured per million cells by mass spectrometer analysis; format: ADME, cell-based
[43] = Cytotoxicity in rat heart myoblasts; design: species or system Myoblast
[44] = Cmax in cynomolgus monkey at 5 mg/kg, po by WinNonlin non-compartmental analysis; format: ADME, organism-based, Macaca fascicularis; design: dose 5 mg/kg, route oral; conditions: in vivo
[45] = Mitochondrial toxicity in human HepG2 cells assessed as decrease in mitochondrial DNA content up to 10 uM measured for 14 days; format: cell-based, Mitochondria; conditions: hepg2, 336 h
[46] = Total clearance in Beagle dog at 2 mg/kg, iv and 5 mg/kg, po by WinNonlin non-compartmental analysis; format: ADME, organism-based, Canis lupus familiaris; conditions: in vivo
Hepatocyte [47] = experiment: Drug anabolism in rat hepatocytes assessed as triphosphate level at 10 uM after 24 hrs measured per million cells by mass spectrometer analysis; format: ADME, cell-based

For `C[C@@]1(O)[C@H](O)[C@@H](CO)O[C@H]1c1ccc2c(N)ncnn12`, which clearance [1] is on record?
Its clearance is 20.5 mL/min/kg.

What about the Drug metabolism (Hepatocyte [2]) of the same compound?
The Drug metabolism was 7.3 pmol.

What about the pEC50 (Hepatitis C virus [3]) of the same compound?
Its pEC50 is 6.06.

And the Drug metabolism [4]?
The Drug metabolism was 29.7 pmol.

And the Drug metabolism [5]?
The Drug metabolism was 9.33 pmol.

And the Drug metabolism [6]?
Its Drug metabolism is 31.8 pmol.

And the pEC50 (Hepatitis C virus [7])?
The pEC50 was 6.00.

What about the pIC50 [8] of the same compound?
Its pIC50 is 6.32.

What about the Activity (Rattus norvegicus) of the same compound?
Its Activity is “Toxic”.

And the CC50 [9]?
The CC50 was 190000 nM.

And the Drug metabolism (Hepatocyte [10])?
Its Drug metabolism is 27.6 pmol.

What about the pEC50 (Hepatitis C virus [11]) of the same compound?
Its pEC50 is 6.38.

What about the Activity [12] of the same compound?
The Activity was “Non-toxic”.

And the Vd [13]?
The Vd was 2.43 L/kg.

What about the Activity [14] of the same compound?
Its Activity is “Non-toxic”.

What about the Vd [15] of the same compound?
The Vd was 4.19 L/kg.

What about the pEC50 (Hepatitis C virus [16]) of the same compound?
Its pEC50 is 6.20.

What about the pIC50 [17] of the same compound?
The pIC50 was 6.24.

What about the Drug metabolism (Hepatocyte [18]) of the same compound?
Its Drug metabolism is 9.7 pmol.

What about the pIC50 [19] of the same compound?
The pIC50 was 6.43.

And the pEC50 (Hepatitis C virus [20])?
Its pEC50 is 5.80.

What about the Drug metabolism [21] of the same compound?
Its Drug metabolism is 0.53 pmol.

What about the Cmax [22] of the same compound?
The Cmax was 8360 nM.

And the Drug metabolism (Hepatocyte [23])?
The Drug metabolism was 16.9 pmol.

And the Drug metabolism [24]?
Its Drug metabolism is 8.3 pmol.

And the pEC50 (Hepatitis C virus [25])?
Its pEC50 is 6.39.

What about the Activity [26] of the same compound?
The Activity was “Non-toxic”.

What about the Vd [27] of the same compound?
Its Vd is 5.22 L/kg.

What about the pEC50 (Hepatitis C virus [28]) of the same compound?
The pEC50 was 6.12.

What about the clearance [29] of the same compound?
Its clearance is 18.8 mL/min/kg.

What about the CC50 [30] of the same compound?
The CC50 was greater than 250000 nM.

And the Cmax [31]?
The Cmax was 2380 nM.

And the pIC50 [32]?
Its pIC50 is 6.30.

What about the Drug metabolism (Hepatocyte [33]) of the same compound?
The Drug metabolism was 46.2 pmol.

What about the CC50 [34] of the same compound?
Its CC50 is greater than 100000 nM.

What about the Drug metabolism [35] of the same compound?
Its Drug metabolism is 51.2 pmol.

What about the Drug metabolism [36] of the same compound?
Its Drug metabolism is 3.36 pmol.

And the pIC50 [37]?
Its pIC50 is 6.41.

And the pIC50 [38]?
The pIC50 was 6.09.

What about the Drug metabolism (Hepatocyte [39]) of the same compound?
Its Drug metabolism is 487 pmol.

What about the pEC50 (Hepatitis C virus [40]) of the same compound?
The pEC50 was 6.09.

And the Activity (Salmonella typhimurium)?
The Activity was “Non-toxic”.

What about the Drug metabolism [41] of the same compound?
Its Drug metabolism is 7 pmol.

And the Drug metabolism (Hepatocyte [42])?
The Drug metabolism was 40.5 pmol.

And the CC50 [43]?
Its CC50 is greater than 250000 nM.

What about the Cmax [44] of the same compound?
The Cmax was 820 nM.

And the Activity [45]?
Its Activity is “Non-toxic”.

And the clearance [46]?
The clearance was 11.4 mL/min/kg.

And the Drug metabolism (Hepatocyte [47])?
The Drug metabolism was 49.9 pmol.
